The record followed here is paper PMC11101930 (International Journal for Parasitology: Drugs and Drug …, 2024).

Structures can show the parent of a compound that is named as a salt. Where two headings read alike, the source gives them in different places.

The test system of series [1] is newly transformed schistosomula (NTS). Kind of series: In vitro screening of newly transformed schistosomula. The series is classed as cell-based, Schistosoma mansoni. The settings on record: 72 h, read-out: NTS EC50. In outline:
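Cercariae shed from Biomphalaria glabrata under light for 4 h were mechanically transformed and kept in M199 with 5% FCS, antibiotic mastermix and pen./strep. at 37 °C, 5% CO2. 40–50 larvae per well were exposed to 10, 7.5, 5, 3.75, 2.5, 1 or 0.25 μM test compound, with DMSO (<1%) as control. Viability was scored visually at 24 and 72 h (0–3, 0.5 steps), and the assay was repeated once. Scores were normalized to vehicle, and EC50 came from a four- or two-parameter sigmoid least-squares fit.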

Series [2] deals with adult S. mansoni. Kind of series: In vitro screening of adult S. mansoni worms, visual viability scoring. Conditions: Schistosoma mansoni, 72 h, read-out: Adult S. mansoni EC50. The series is classed as cell-based. The procedure, abridged:
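Adult worms were recovered from mouse mesenteric veins at day 49 post-infection and held in RPMI 1640 with 5% FCS and antibiotics at 37 °C, 5% CO2. Two worm pairs per well were exposed to 40, 30, 20, 10, 7.5, 5, 2.5 or 1 μM test compound, with DMSO (<1%) as control. Viability was scored visually at 24 and 72 h (0–3, 0.5 steps). Duplicates, repeated once. Scores were normalized to vehicle, and EC50 came from a four-parameter sigmoid fit (two-parameter if not applicable).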

A short description of series [3]: Metabolic stability assay in murine liver microsomes. Conditions: for Microsomal stability t1/2: murine liver microsomes, 1 μM, 37 °C. The series is classed as in vitro ADME. In outline: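 Test compound (1 μM) was incubated at 37 °C with mouse liver microsomes (0.5 mg/ml protein) in potassium phosphate buffer, pH 7.4, with 1.0 mM EDTA. Reactions were started with NADPH and quenched with ice-cold acetonitrile every 15 min up to 1 h. Depletion was followed by LC-MS/MS (ESI+, C18) against internal standards. A first-order exponential decay fit gave t1/2, and CLint was derived assuming hepatic blood flow of 90 ml/min/kg.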
(Liver microsomes are a subcellular fraction often used to study metabolism.)

Series [4] has as its system S. mansoni. Kind of series: In vivo efficacy study in S. mansoni-infected mice. The settings on record: single oral gavage, 200 mg/kg (1) or 100 mg/kg (19); for Mean number of worms (SD): 21 days post-dosing. On the set-up: species or system Schistosoma mansoni. In outline:
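Female NMRI mice (three weeks old, acclimatized one week) were each infected with 100 cercariae subcutaneously in the nuchal fold. At day 49 they received one oral gavage of test compound in Tween 80/ethanol (70:30, 10% of volume) plus tap water (sonicated, 35 °C); there were four mice per group and four untreated controls. Mice were killed 21 days post-dosing, and worms from mesenteric veins and liver were sexed, counted, and classed as dead or alive. Worm burden reduction was based on living worms versus controls, with a Kruskal-Wallis test.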

In series [5] the test system is P. falciparum D6 strain. Kind of series: Antimalarial activity against P. falciparum D6 strain. The series is classed as cell-based, Plasmodium falciparum. Conditions: among the 11 compounds most active against adult S. mansoni.

With `N=C(N/N=C/c1ccnc2ccccc12)N/N=C/c1ccnc2ccccc12` [Compound 64, (E)-N'-((E)-quinolin-4-ylmethylene)-2-(quinolin-4-ylmethylene)hydrazine-1-carboximidhydrazide Hydrochloride], the EC50 (commonly the concentration at which the effect is half-maximal) in series [1] (Schistosoma mansoni) amounted to 1570 nM. As to `Cl.N#Cc1cccc(C=NNC(=N)NN=Cc2cccc(C#N)c2)c1` [Compound 21, 2,2’-Bis[(3-cyanophenyl)methylene]carbonimidic Dihydrazide Hydrochloride], the EC50 in series [2] was 4.04 µM; in series [1] (Schistosoma mansoni), 1660 nM. Also, the “Microsomal stability t1/2” value in series [3] was 58 min. `N=C(NN=Cc1ccc(-c2ccccc2)cc1)NN=Cc1ccc(-c2ccccc2)cc1` [Compound 26, 2,2’-Bis[(4-diphenyl)methylene]carbonimidic Dihydrazide Hydrochloride]: the EC50 in series [1] (four- (a) or two-parameter (b) sigmoid fit) is 4430 nM. For `N=C(NN=Cc1ccc([N+](=O)[O-])cc1)NN=Cc1ccc([N+](=O)[O-])cc1` [Compound 27, 2,2’-Bis[(4-nitrophenyl)methylene]carbonimidic Dihydrazide Hydrochloride], the EC50 in series [1] (Schistosoma mansoni) was 5710 nM.

Regarding `N=C(N/N=C/c1ccc(Oc2ccccc2)cc1)N/N=C/c1ccc(Oc2ccccc2)cc1` [Compound 57, N',2-bis((E)-4-phenoxybenzylidene)hydrazine-1-carboximidhydrazide Hydrochloride], the EC50 in series [2] was determined as 7.07 µM; in series [1] (Schistosoma mansoni), 3840 nM. For `N=C(NN=Cc1ccc(N2CCOCC2)cc1)NN=Cc1ccc(N2CCOCC2)cc1` [Compound 33, 2,2’-Bis[(4-morpholinophenyl)methylene]carbonimidic Dihydrazide Hydrochloride], in that order: 6.45 µM and 2440 nM.

Regarding `N=C(N/N=C/c1ccc2ccccc2n1)N/N=C/c1ccc2ccccc2n1` [Compound 62, (E)-N'-((E)-quinolin-2-ylmethylene)-2-(quinolin-2-ylmethylene)hydrazine-1-carboximidhydrazide Hydrochloride], the EC50 was determined as 7.49 µM in series [2] and 2500 nM in series [1] (Schistosoma mansoni). For `N=C(N/N=C/c1ccc(Oc2ccc(F)cc2)cc1)N/N=C/c1ccc(Oc2ccc(F)cc2)cc1` [Compound 58, N',2-bis((E)-4-(4-fluorophenoxy)benzylidene)hydrazine-1-carboximidhydrazide Hydrochloride] the same measures were 8.59 µM and 4510 nM.

Turning to `N#Cc1cc(/C=N/NC(=N)N/N=C/c2ccc(Cl)c(C#N)c2)ccc1Cl` [Compound 71, N',2-bis((E)-4-chloro-3-cyanobenzylidene)hydrazine-1-carboximidhydrazide Hydrochloride], the EC50 in series [1] (Schistosoma mansoni) was 1240 nM. For `N=C(NN=Cc1ccc(OC(F)F)cc1)NN=Cc1ccc(OC(F)F)cc1` [Compound 18, 2,2’-Bis[(4-difluoromethoxyphenyl)methylene]carbonimidic Dihydrazide Hydrochloride], the EC50 in series [2] came to 5.12 µM; in series [1] (Schistosoma mansoni), 4630 nM.

With `Cl.N=C(NN=CCc1ccc(OC(F)F)cc1)NN=CCc1ccc(OC(F)F)cc1` [Compound 19, 2,2’-Bis[(4-difluoromethoxyphenyl)ethylidene]carbonimidic Dihydrazide Hydrochloride], the half-maximal effective concentration (EC50) in series [2] stood at 2.78 µM. In series [1] (Schistosoma mansoni), the EC50 stood at 2790 nM. In addition, in series [4], the Tolerability in mice entry is “well tolerated” and the “Mean number of worms (SD)” value is 28.3 (10.6). On to `Cl.N#Cc1cc(C=NNC(=N)NN=Cc2ccc(F)c(C#N)c2)ccc1F` [Compound 1, 2,2’-Bis[(3-cyano-4-fluorophenyl)methylene]carbonimidic Dihydrazide Hydrochloride], for which the values for the EC50 in series [2] and in series [1] (Schistosoma mansoni) were 5.46 µM and 1250 nM, respectively. Further, the “Microsomal stability t1/2” value in series [3] is 186 min. Also, in series [5], the “Antimalarial activity in vitro and in vivo (ranking)” value is “most potent antimalarial activity in vitro and in vivo”. For the same compound, in series [4], the Tolerability in mice result is recorded as “well tolerated”. For the same compound, the “Mean number of worms (SD)” value in series [4] is 24.3 (4.3). For the compound `COc1cc(OC)c(CC=NNC(=N)NN=CCc2cc(Cl)c(OC)cc2OC)cc1Cl` [Compound 37, 2,2’-Bis[(2,4-dimethoxy-5-chlorophenyl)ethylidene]carbonimidic Dihydrazide Hydrochloride], the EC50 in series [1] (Schistosoma mansoni) was found to be 2700 nM. Still for that read-out and setting: the result for `C#CCOc1ccc(/C=N/NC(=N)N/N=C/c2ccc(C(=O)c3ccccc3)cc2)cc1` [Compound 86, N'-((E)-4-benzoylbenzylidene)-2-((E)-4-(prop-2-yn-1-yloxy)benzylidene)hydrazine-1-carboximidhydrazide Hydrochloride] reads 4440 nM. For `N=C(NN=CCc1ccc(OC(F)(F)F)cc1)NN=CCc1ccc(OC(F)(F)F)cc1` [Compound 17, 2,2’-Bis[(4-trifluoromethoxyphenyl)ethylidene]carbonimidic Dihydrazide Hydrochloride], the EC50 came to 4.91 µM in series [2] and 2010 nM in series [1] (Schistosoma mansoni). For `N=C(N/N=C/c1ccc(-c2ccc(F)cc2)cc1)N/N=C/c1ccc(-c2ccc(F)cc2)cc1` [Compound 53, (E)-2-((4'-fluoro-[1,1'-biphenyl]-4-yl)methylene)-N'-((E)-(4'-fluoro-[1,1'-biphenyl]-4-yl)methylene)hydrazine-1-carboximidhydrazide Hydrochloride], the EC50 in series [1] (Schistosoma mansoni) is 3370 nM.

With `N=C(NN=Cc1ccc(OC(F)(F)F)cc1)NN=Cc1ccc(OC(F)(F)F)cc1` [Compound 16, 2,2’-Bis[(4-trifluoromethoxyphenyl)methylene]carbonimidic Dihydrazide Hydrochloride], the figures for the EC50 in series [2] and in series [1] (Schistosoma mansoni) were 8.06 µM and 3310 nM, respectively.

Regarding `N=C(N/N=C/c1cccc(-c2ccccc2)c1)N/N=C/c1cccc(-c2ccccc2)c1` [Compound 52, (E)-N'-((E)-[1,1'-biphenyl]-3-ylmethylene)-2-([1,1'-biphenyl]-3-ylmethylene)hydrazine-1-carboximidhydrazide Hydrochloride], the EC50 came to 7.57 µM in series [2] and 3090 nM in series [1] (Schistosoma mansoni).

Take `N=C(N/N=C/c1cccc([N+](=O)[O-])c1)N/N=C/c1cccc([N+](=O)[O-])c1` [Compound 49, N',2-bis((E)-3-nitrobenzylidene)hydrazine-1-carboximidhydrazide Hydrochloride]: the concentration giving a half-maximal response (EC50) came to 9.47 µM in series [2] and 3300 nM in series [1] (Schistosoma mansoni). In the case of `Cl.N#Cc1cc(/C=N/NC(=N)N/N=C/c2ccc(OC(F)(F)F)cc2)ccc1F` [Compound 77, N'-((E)-3-cyano-4-fluorobenzylidene)-2-((E)-4-(trifluoromethoxy)benzylidene)hydrazine-1-carboximidhydrazide Hydrochloride], the EC50 came to 6.76 µM in series [2] and 4020 nM in series [1] (Schistosoma mansoni). In series [3] (mouse, liver microsomes, pH 7.4), the half-life – broadly, how long it takes for the measured level to halve – at 1 μM came to 280 min. Turning to `N=C(NN=Cc1ccc(C(F)(F)F)cc1)NN=Cc1ccc(C(F)(F)F)cc1` [Compound 12, 2,2’-Bis[(4-trifluoromethylphenyl)methylene]carbonimidic Dihydrazide Hydrochloride], the EC50 in series [1] (Schistosoma mansoni) came to 6230 nM. For `N=C(N/N=C/c1ccc(Oc2ccc(Cl)cc2)cc1)N/N=C/c1ccc(Oc2ccc(Cl)cc2)cc1` [Compound 59, N',2-bis((E)-4-(4-chlorophenoxy)benzylidene)hydrazine-1-carboximidhydrazide Hydrochloride], the values for the EC50 in series [2] and in series [1] (Schistosoma mansoni) were 5.52 µM and 2700 nM, respectively. For the compound `N#Cc1cccc(CC=NNC(=N)NN=CCc2cccc(C#N)c2)c1` [Compound 23, 2,2’-Bis[(3-cyanophenyl)ethylidene]carbonimidic Dihydrazide Hydrochloride], the EC50 turned out to be 2.69 µM in series [2] and 1120 nM in series [1] (Schistosoma mansoni). In the case of `N=C(N/N=C/c1cnc2ccccc2c1)N/N=C/c1cnc2ccccc2c1` [Compound 63, (E)-N'-((E)-quinolin-3-ylmethylene)-2-(quinolin-3-ylmethylene)hydrazine-1-carboximidhydrazide Hydrochloride], in series [1] (Schistosoma mansoni), the EC50 stood at 650 nM.
